Source: PMC4243704 (European journal of pharmaceutics and biopharmaceutics : …, 2013)
Read-outs that look alike come from different tables or passages of the source.

Legend:
[1] = Chemical stability in simulated gastric fluid; format: physicochemical; details: for SGF t1/2: SGF pH 1.2, 37 °C
How it was run: (§1)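 Incubated in simulated gastric fluid (pH 1.2) or simulated intestinal fluid at 37 °C. Remaining prodrug measured over time by reverse-phase C18 HPLC (0.1% TFA water/acetonitrile gradient). t1/2 estimated by linear regression of pseudo-first-order plots of prodrug concentration vs time.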

[2] = Chemical stability in simulated intestinal fluid; format: physicochemical; details: for SIF (pH 6.5) t1/2: 37 °C
How it was run: as §1

[3] = Chemical stability in pH 7.4 phosphate buffer; format: physicochemical; details: for Buffer pH 7.4 t1/2: phosphate buffer pH 7.4, 37 °C
How it was run: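 Non-enzymatic hydrolysis in 10 mmol/L phosphate buffer pH 7.4, triplicate wells, 37 °C up to 120 min. Aliquots quenched in acetonitrile with 0.1% TFA, filtered, and run on reverse-phase C18 HPLC (TFA water/acetonitrile gradient). t1/2 from linear regression of pseudo-first-order plots of prodrug concentration vs time.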

[4] = Enzymatic stability in Caco-2 cell homogenates; format: in vitro ADME; details: for Caco-2 cell homogenates t1/2: 500 μg/mL protein, 37 °C; for Stability in cell homogenate, D-prodrug relative to L-prodrug: Caco-2 cell homogenates (assigned from Table 2 ratios)
Microsomal stability = format: in vitro ADME, human; details: for Human liver microsome t1/2: 500 μg/mL microsomal protein, NADPH, 37 °C
Thymidine phosphorylase = target: T1, Thymidine phosphorylase (Homo sapiens, UniProt P19971); assay: Stability toward thymidine phosphorylase; format: in vitro ADME
T1 sequence (P19971 11-482): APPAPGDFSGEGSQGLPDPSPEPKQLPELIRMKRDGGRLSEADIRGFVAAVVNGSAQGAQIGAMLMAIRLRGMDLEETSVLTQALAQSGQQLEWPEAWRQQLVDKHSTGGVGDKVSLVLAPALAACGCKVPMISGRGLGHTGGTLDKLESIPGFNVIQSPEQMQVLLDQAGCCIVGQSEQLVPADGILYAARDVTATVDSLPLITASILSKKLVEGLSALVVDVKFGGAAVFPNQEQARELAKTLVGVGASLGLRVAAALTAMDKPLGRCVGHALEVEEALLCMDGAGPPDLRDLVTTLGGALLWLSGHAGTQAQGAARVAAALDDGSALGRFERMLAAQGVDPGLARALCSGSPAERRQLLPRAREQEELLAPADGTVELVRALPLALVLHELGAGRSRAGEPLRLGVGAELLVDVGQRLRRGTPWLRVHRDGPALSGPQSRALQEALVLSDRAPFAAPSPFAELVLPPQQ

[5] = Enzymatic stability in AsPC-1 cell homogenates; format: in vitro ADME; details: for AsPC-1 cell homogenates t1/2: 500 μg/mL protein, 37 °C; for Stability in cell homogenate, D-prodrug relative to L-prodrug: AsPC-1 cell homogenates (assigned from Table 2 ratios)
Caco-2 cells = assay: Uptake study in Caco-2 cells; format: cell-based; details: for Cytosine (%) of species found in cells / Gemcitabine (%) of species found in cells / Prodrug (%) of species found in cells: Caco-2 uptake without Gly-Pro, 1 h
AsPC-1 cells [6] = assay: Uptake study in AsPC-1 cells; format: cell-based; details: for Cytosine (%) of species found in cells / Gemcitabine (%) of species found in cells / Prodrug (%) of species found in cells: AsPC-1 uptake, 100 μM, 1 h; for Uptake amount, D-prodrug relative to L-prodrug (higher): 100 μM drug solution
AsPC-1 cells [7] = assay: Cell proliferation assay; format: cell-based
How it was run: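 AsPC-1 cells seeded at 125,000/well and grown 24 h in RPMI-1640 + 10% FBS, then washed with pH 6.0 uptake buffer. Test compound 2-fold serially diluted (5 to 0.078 mmol/L) in that buffer and applied for 2 h at 37 °C; buffer alone served as 100% viability. After washing, 24 h recovery in medium. XTT/phenazine methosulfate read at 450 nm; GI50 from nonlinear fitting.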

[8] = Caco-2 cell monolayer permeability, apical-to-basolateral; format: in vitro ADME; details: human, Caco-2
How it was run: (§2)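 Caco-2 cells grown 21–24 days on collagen-coated PTFE inserts, TEER 550–600 Ω cm2. Apical MES (pH 6.0) and basolateral HEPES (pH 7.4) buffers, preincubated 15 min at 37 °C. 0.1 mM test compound in apical MES, ±10 mM Gly-Pro. Receiver sampled at 15–120 min at 37 °C with buffer replacement. Samples acidified with 0.1% TFA and analysed by HPLC.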

Caco-2 monolayer = assay: as above; format: in vitro ADME
How it was run: as §2

[9] = In situ single-pass intestinal perfusion in mice; details: female, BALB/c, mouse, other: in situ single-pass intestinal (jejunal) perfusion, pH 6
mouse jejunum = assay: In situ single-pass intestinal perfusion in mice
[10] = for Concentration in plasma, D-prodrug relative to L-prodrug (higher): mouse plasma after in situ perfusion, prodrug plus metabolites
[11] = read-out: GI50 AsPC-1, 2 h exposure at pH 6.0, 24 h recovery, XTT

Compound | SGF t1/2 [1] | SIF (pH 6.5) t1/2 [2] | Buffer pH 7.4 t1/2 [3] | Caco-2 cell homogenates t1/2 [4] | Human liver microsome t1/2 (Microsomal stability) | Thymidine phosphorylase t1/2 (Thymidine phosphorylase) | AsPC-1 cell homogenates t1/2 [5] | Cytosine (%) of species found in cells (Caco-2 cells) | Gemcitabine (%) of species found in cells (Caco-2 cells) | Prodrug (%) of species found in cells (Caco-2 cells) | Cytosine (%) of species found in cells (AsPC-1 cells [6]) | Gemcitabine (%) of species found in cells (AsPC-1 cells [6]) | Prodrug (%) of species found in cells (AsPC-1 cells [6]) | GI50 (AsPC-1 cells [7]; [11]) | Stability in cell homogenate, D-prodrug relative to L-prodrug [4] | Stability in cell homogenate, D-prodrug relative to L-prodrug [5] | Uptake amount, D-prodrug lower than L-prodrug (Caco-2 cells; Caco-2 cells) | Uptake amount, D-prodrug relative to L-prodrug (higher) (AsPC-1 cells [6]; AsPC-1 cells) | Concentration in plasma, D-prodrug relative to L-prodrug (higher) [10] | further results
Nc1ccn([C@@H]2O[C@H](COC(=O)[C@@H](N)Cc3ccccc3)[C@@H](O)C2(F)F)c(=O)n1 [5′-L-Phenylalanyl-gemcitabine] | >120 min | >120 min | >120 min | 2.0 ± 0.3 min | 1.8 ± 0.2 min | 31.9 ± 5.0 min | 6.8 ± 2.0 min | 0% | 18% | 82% | 10% | 84% | 6% | 4.3 ± 1.5 mM | – | – | – | – | – | –
Nc1ccn([C@@H]2O[C@H](CO)[C@@H](O)C2(F)F)c(=O)n1 [Gemcitabine, reference compound] | – | – | – | – | – | – | – | – | 50% | – | – | 90% | – | – | – | – | – | – | – | Degradation in SGF [1]: no significant degradation; half-life ([1]; simulated gastric fluid (SGF), pH 1.2): > 120 min; Degradation in SIF [2]: no significant degradation; half-life ([2]; simulated intestinal fluid (SIF), pH 6.5): > 120 min; Degradation in pH 7.4 phosphate buffer ([3]; pH 7.4): no significant degradation; half-life ([3]; phosphate buffer, pH 7.4): > 120 min; half-life ([4]; human, Caco-2, pH 7.4): 105 ± 6.1 min; half-life (Microsomal stability; human, human liver microsomes, pH 7.4): 45.3 ± 3.3 min; Resistance against thymidine phosphorylase (words) (Thymidine phosphorylase): rapidly cleaved; Resistance against thymidine phosphorylase (words) (Thymidine phosphorylase; listed as gemcitabine): did not display the resistance; half-life (Thymidine phosphorylase; thymidine phosphorylase, pH 7.4): 6 ± 1.8 min; half-life ([5]; human, AsPC-1 cell homogenates, pH 7.4): 33.7 ± 14.5 min; Difference in uptake amount with and without 10 mM Gly-Pro (Caco-2 cells; Caco-2 cells): did not exhibit the difference; Papp at 2 h, 0.1 mM [8]: 1 ± 0.2 ×10⁻⁶ cm/s; Difference in membrane permeability with and without 10 mM Gly-Pro (Caco-2 monolayer; Caco-2 monolayers): did not exhibit the difference; Species detected in the basolateral receiver compartment (Caco-2 monolayer; following transport across Caco-2 monolayers): only cytosine; GI50 (AsPC-1 cells [7]; Homo sapiens, ASPC1, pH 6, read-out: GI50 AsPC-1): 10.2 ± 1.6 mM; Papp at 90 min, 100 μM [9]: 2 ×10⁻⁶ cm/s; Peff, mouse perfusion (mouse jejunum; mouse jejunum, 100 μM, pH 6.0): 2.0 ± 0.2 ×10^−5 cm/s
CC(C)[C@@H](N)C(=O)OC[C@H]1O[C@@H](n2ccc(N)nc2=O)C(F)(F)[C@@H]1O [5′-D-Valyl-gemcitabine] | >120 min | >120 min | >120 min | 42.0 ± 17.5 min | 19.5 ± 4.4 min | >120 min | 87.2 ± 13.5 min | 0% | 10% | 90% | 4% | 77% | 19% | 2.2 ± 0.9 mM | 2.2 fold | 6.3 fold | 46% | 3.1 fold | 2.3 fold | Dose linearity of uptake (AsPC-1 cells [6]; AsPC-1 cells, 50 μM vs 100 μM): exhibited the dose linearity; Prodrug concentration in blood ([10]; after in situ perfusion of mouse small intestine): highest
5′-L-Valyl-gemcitabine | >120 min | >120 min | >120 min | 19.5 ± 1.9 min | 27.8 ± 13.6 min | >120 min | 13.8 ± 3.3 min | 0% | 15% | 85% | 20% | 11% | 69% | 2 ± 0.8 mM | – | – | – | – | – | Membrane permeability, L-prodrug better than D-prodrug (mouse jejunum; mouse in situ perfusion): 87%
Nc1ccn([C@@H]2O[C@H](COC(=O)[C@H](N)Cc3ccccc3)[C@@H](O)C2(F)F)c(=O)n1 [5′-D-Phenylalanyl-gemcitabine] | >120 min | >120 min | >120 min | 21.7 ± 0.2 min | 6.6 ± 1.3 min | >120 min | 63.9 ± 11.2 min | 0% | 31% | 69% | 1% | 87% | 12% | 5.6 ± 1.1 mM | 10.9 fold | 9.4 fold | 70% | 3.3 fold | 2.0 fold | Stability in human liver microsomes, D-prodrug relative to L-prodrug (Microsomal stability): 3.7 fold; Uptake enhancement relative to gemcitabine (AsPC-1 cells [6]; AsPC-1 cells, lower concentration (50 μM)): did not show the enhancement of uptake
